According to ChEMBL document CHEMBL1134346, “Labeling and evaluation of N-[11C]methylated quinoline-2-carboxamides as potential radioligands for visualization of peripheral benzodiazepine receptors” (J Med Chem, 2001):

Columns and labels:
[1] = species: Rattus norvegicus; experiment: Tissue (adrenal gland) distribution in Albino male CD rats after 60 minutes expressed as percent of injected dose per gram of organ.; type: ADME, organism-based; conditions: in vivo, 1 h
How it was run: (§1)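 Radioligand given in saline into tail vein of male albino CD rats (225-250 g); 100-200 µCi per animal, 1-2 Ci/µmol at injection depending on radioligand. Three rats per time point were decapitated under light ether anaesthesia. Blood, plasma, brain regions and washed organs were weighed and gamma-counted. Uptake is %I.D./g tissue, mean ± SD.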

[2] = species: Rattus norvegicus; experiment: Tissue (cortex) distribution in Albino male CD rats after 60 minutes expressed as percent of injected dose per gram of organ.; type: ADME, organism-based; conditions: in vivo, 1 h; how it was run: as §1
[3] = target: Translocator protein (Rattus norvegicus) (UniProt P16257); experiment: Tissue (liver) concentration of radioactivity at 30 min post-injection into Albino male CD rats after pretreatment with cold PK 11195.; type: functional, tissue-based
Chain of Translocator protein (Rattus norvegicus) (P16257 whole entry, looked up): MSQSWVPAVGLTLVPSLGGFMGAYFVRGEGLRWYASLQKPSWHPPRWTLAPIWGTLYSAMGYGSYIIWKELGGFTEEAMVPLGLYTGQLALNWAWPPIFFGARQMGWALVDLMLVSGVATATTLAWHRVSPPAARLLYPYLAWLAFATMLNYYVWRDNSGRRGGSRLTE
How it was run: (§2)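 Separate groups of five rats received tail-vein PK 11195 (1.4-1.6 mg; 5 mg/kg) in 30 µL DMSO:EtOH 1:1, or vehicle alone, immediately before iv radioligand (90-170 µCi in saline, 0.9-1 Ci/µmol). Rats were decapitated at 30 min and tissues gamma-counted; values are %I.D./g.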

[4] = species: Rattus norvegicus; experiment: Tissue (adrenal gland) distribution in Albino male CD rats after 5 minutes expressed as percent of injected dose per gram of organ.; type: ADME, organism-based; conditions: in vivo; how it was run: as §1
[5] = species: Rattus norvegicus; experiment: Tissue (plasma) distribution in Albino male CD rats after 90 minutes expressed as percent of injected dose per gram of organ.; type: ADME, organism-based; conditions: in vivo, 1.5 h
How it was run: (§3)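 Male albino CD rats (225-250 g) received the 11C-labelled radioligand in saline by tail-vein injection. Three rats per time point were decapitated under light ether anaesthesia at 5, 15, 30, 60 or 90 min. Blood was collected heparinized and plasma separated by centrifugation. The pituitary was dissected from the brain. Lung, liver (three-lobe pieces) and right deltoid muscle were sampled, washed in cold saline, gamma-counted and weighed. Results are %I.D./g.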

[6] = species: Rattus norvegicus; experiment: Tissue (liver) concentration of radioactivity at 30 min post-injection into Albino male CD rats with vehicle.; type: ADME, organism-based; conditions: in vivo, 0.5 h; how it was run: as §2
[7] = species: Rattus norvegicus; experiment: Tissue (cerebellum) distribution in Albino male CD rats after 30 minutes expressed as percent of injected dose per gram of organ.; type: ADME, organism-based; conditions: in vivo, 0.5 h; how it was run: as §1
[8] = species: Rattus norvegicus; experiment: Tissue (heart) distribution in Albino male CD rats after 30 minutes expressed as percent of injected dose per gram of organ.; type: ADME, organism-based; conditions: in vivo, 0.5 h; how it was run: as §1
[9] = species: Rattus norvegicus; experiment: Tissue (blood) distribution in Albino male CD rats after 15 minutes expressed as percent of injected dose per gram of organ.; type: ADME, organism-based; conditions: in vivo, 0.25 h; how it was run: as §1
[10] = species: Rattus norvegicus; experiment: Tissue (plasma) distribution in Albino male CD rats after 60 minutes expressed as percent of injected dose per gram of organ.; type: ADME, organism-based; conditions: in vivo, 1 h; how it was run: as §3
[11] = species: Rattus norvegicus; experiment: Tissue (blood) distribution in Albino male CD rats after 30 minutes expressed as percent of injected dose per gram of organ.; type: ADME, organism-based; conditions: in vivo, 0.5 h; how it was run: as §1
[12] = species: Rattus norvegicus; experiment: Tissue (testicle) distribution in Albino male CD rats after 5 minutes expressed as percent of injected dose per gram of organ.; type: ADME, organism-based; conditions: in vivo; how it was run: as §3
[13] = target: Translocator protein (Rattus norvegicus) (UniProt P16257); experiment: Tissue (pituitary) concentration of radioactivity at 30 min post-injection into Albino male CD rats after pretreatment with cold PK 11195.; type: functional, tissue-based; conditions: Pituitary gland
How it was run: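 Blocking study in male albino CD rats, five per group. Immediately before the 11C radioligand (in saline, i.v. tail vein), rats received 30 µL tail-vein PK 11195 (5 mg/kg; 1.4-1.6 mg) in DMSO:EtOH 1:1, or vehicle. Rats were decapitated at 30 min. Tissues were dissected, washed, gamma-counted and weighed as in the biodistribution study. Results are %I.D./g.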

[14] = species: Rattus norvegicus; experiment: Tissue (intestine) distribution in Albino male CD rats after 15 minutes expressed as percent of injected dose per gram of organ.; type: ADME, organism-based; conditions: in vivo, 0.25 h; how it was run: as §1
[15] = target: Translocator protein (Rattus norvegicus) (UniProt P16257); experiment: Tissue (cortex) concentration of radioactivity at 30 min post-injection into Albino male CD rats after pretreatment with cold PK 11195.; type: functional; how it was run: as §2
[16] = species: Rattus norvegicus; experiment: Tissue (plasma) distribution in Albino male CD rats after 15 minutes expressed as percent of injected dose per gram of organ.; type: ADME, organism-based; conditions: in vivo, 0.25 h; how it was run: as §3
[17] = species: Rattus norvegicus; experiment: Tissue (blood) distribution in Albino male CD rats after 60 minutes expressed as percent of injected dose per gram of organ.; type: ADME, organism-based; conditions: in vivo, 1 h; how it was run: as §1
[18] = species: Rattus norvegicus; experiment: Tissue (lung) distribution in Albino male CD rats after 15 minutes expressed as percent of injected dose per gram of organ.; type: ADME, organism-based; conditions: in vivo, 0.25 h; how it was run: as §3
[19] = species: Rattus norvegicus; experiment: Tissue (liver) distribution in Albino male CD rats after 15 minutes expressed as percent of injected dose per gram of organ.; type: ADME, organism-based; conditions: in vivo, 0.25 h; how it was run: as §1
[20] = species: Rattus norvegicus; experiment: Tissue (cerebellum) distribution in Albino male CD rats after 90 minutes expressed as percent of injected dose per gram of organ.; type: ADME, organism-based; conditions: in vivo, 1.5 h; how it was run: as §1
[21] = species: Rattus norvegicus; experiment: Tissue (cortex) distribution in Albino male CD rats after 90 minutes expressed as percent of injected dose per gram of organ.; type: ADME, organism-based; conditions: in vivo, 1.5 h; how it was run: as §1
[22] = species: Rattus norvegicus; experiment: Tissue (pituitary) distribution in Albino male CD rats after 90 minutes expressed as percent of injected dose per gram of organ.; type: ADME, organism-based, Pituitary gland; conditions: in vivo, 1.5 h; how it was run: as §3
[23] = species: Rattus norvegicus; experiment: Tissue (cortex) distribution in Albino male CD rats after 15 minutes expressed as percent of injected dose per gram of organ.; type: ADME, organism-based; conditions: in vivo, 0.25 h; how it was run: as §1
[24] = species: Rattus norvegicus; experiment: Tissue (muscle) distribution in Albino male CD rats after 30 minutes expressed as percent of injected dose per gram of organ.; type: ADME, organism-based; conditions: in vivo, 0.5 h; how it was run: as §3
[25] = species: Rattus norvegicus; experiment: Tissue (kidney) distribution in Albino male CD rats after 15 minutes expressed as percent of injected dose per gram of organ.; type: ADME, organism-based; conditions: in vivo, 0.25 h; how it was run: as §1
[26] = species: Rattus norvegicus; experiment: Tissue (cerebellum) distribution in Albino male CD rats after 60 minutes expressed as percent of injected dose per gram of organ.; type: ADME, organism-based; conditions: in vivo, 1 h; how it was run: as §1
[27] = species: Rattus norvegicus; experiment: Tissue (pituitary) distribution in Albino male CD rats after 5 minutes expressed as percent of injected dose per gram of organ.; type: ADME, organism-based, Pituitary gland; conditions: in vivo; how it was run: as §3
[28] = species: Rattus norvegicus; experiment: Tissue (intestine) distribution in Albino male CD rats after 30 minutes expressed as percent of injected dose per gram of organ.; type: ADME, organism-based; conditions: in vivo, 0.5 h; how it was run: as §1
[29] = species: Rattus norvegicus; experiment: Tissue (heart) distribution in Albino male CD rats after 60 minutes expressed as percent of injected dose per gram of organ.; type: ADME, organism-based; conditions: in vivo, 1 h; how it was run: as §1
[30] = species: Rattus norvegicus; experiment: Tissue (kidney) distribution in Albino male CD rats after 5 minutes expressed as percent of injected dose per gram of organ.; type: ADME, organism-based; conditions: in vivo; how it was run: as §1
[31] = species: Rattus norvegicus; experiment: Tissue (cortex) concentration of radioactivity at 30 min post-injection into Albino male CD rats with vehicle.; type: ADME, organism-based; conditions: in vivo, 0.5 h; how it was run: as §2
[32] = target: Translocator protein (Rattus norvegicus) (UniProt P16257); experiment: Tissue (adrenal gland) concentration of radioactivity at 30 min post-injection into Albino male CD rats after pretreatment with cold PK 11195.; type: functional, tissue-based; how it was run: as §2
[33] = species: Rattus norvegicus; experiment: Tissue (spleen) distribution in Albino male CD rats after 60 minutes expressed as percent of injected dose per gram of organ.; type: ADME, organism-based; conditions: in vivo, 1 h
[34] = species: Rattus norvegicus; experiment: Tissue (liver) distribution in Albino male CD rats after 30 minutes expressed as percent of injected dose per gram of organ.; type: ADME, organism-based; conditions: in vivo, 0.5 h; how it was run: as §3
[35] = species: Rattus norvegicus; experiment: Tissue (pituitary) distribution in Albino male CD rats after 15 minutes expressed as percent of injected dose per gram of organ.; type: ADME, organism-based, Pituitary gland; conditions: in vivo, 0.25 h; how it was run: as §3
[36] = species: Rattus norvegicus; experiment: Tissue (heart) distribution in Albino male CD rats after 5 minutes expressed as percent of injected dose per gram of organ.; type: ADME, organism-based; conditions: in vivo; how it was run: as §1
[37] = species: Rattus norvegicus; experiment: Tissue (testicle) distribution in Albino male CD rats after 60 minutes expressed as percent of injected dose per gram of organ.; type: ADME, organism-based; conditions: in vivo, 1 h; how it was run: as §3
[38] = species: Rattus norvegicus; experiment: Tissue (blood) distribution in Albino male CD rats after 90 minutes expressed as percent of injected dose per gram of organ.; type: ADME, organism-based; conditions: in vivo, 1.5 h; how it was run: as §1
[39] = species: Rattus norvegicus; experiment: Tissue (liver) distribution in Albino male CD rats after 5 minutes expressed as percent of injected dose per gram of organ.; type: ADME, organism-based; conditions: in vivo; how it was run: as §3
[40] = species: Rattus norvegicus; experiment: Tissue (kidney) distribution in Albino male CD rats after 60 minutes expressed as percent of injected dose per gram of organ.; type: ADME, organism-based; conditions: in vivo, 1 h; how it was run: as §1

Cc1c(C(=O)N(C)Cc2ccccc2)nc2ccccc2c1-c1ccccc1
I.D./g [1]: 4%
I.D./g [2]: 0.06%
I.D./g [3]: < 0.16%
I.D./g [4]: 0.77%
I.D./g [5]: 0.05%
I.D./g [6]: 0.08%
I.D./g [7]: 0.12%
I.D./g [8]: 2.58%
I.D./g [9]: 0.09%
I.D./g [10]: 0.05%
I.D./g [11]: 0.06%
I.D./g [12]: 0.06%
I.D./g [13]: > 0.09%
I.D./g [14]: 0.78%
I.D./g [15]: 0.02%
I.D./g [16]: 0.09%
I.D./g [17]: 0.06%
I.D./g [18]: 3.32%
I.D./g [19]: 0.59%
I.D./g [20]: 0.09%
I.D./g [21]: 0.05%
I.D./g [22]: 0.15%
I.D./g [23]: 0.17%
I.D./g [24]: 0.26%
I.D./g [25]: 1.17%
I.D./g [26]: 0.08%
I.D./g [27]: 0.33%
I.D./g [28]: 0.55%
I.D./g [29]: 2.09%
I.D./g [30]: 0.79%
I.D./g [31]: 0.02%
I.D./g [32]: < 0.17%
I.D./g [33]: 1.55%
I.D./g [34]: 0.43%
I.D./g [35]: 0.49%
I.D./g [36]: 1.79%
I.D./g [37]: 0.15%
I.D./g [38]: 0.04%
I.D./g [39]: 0.37%
I.D./g [40]: 1.14%
